According to publication PMC2585982 (Toxicology and applied pharmacology, 2008):
Read-outs that look alike come from different tables or passages of the source.

What was measured:
[1] = system: P450 1A1/1A2; assay: Western blot of liver microsomes, P450 1A1/1A2 protein expression; conditions: C57BL/6 mice, 100 mg/kg p.o. 3 days
[2] = system: P450 2B10; assay: Western blot of liver microsomes, P450 2B10 protein expression; conditions: C57BL/6 mice, 100 mg/kg p.o. 3 days
[3] = system: P450 3A11; assay: Western blot of liver microsomes, P450 3A11 protein expression; conditions: C57BL/6 mice, 100 mg/kg p.o. 3 days
[4] = biological target: full-length mCAR (Mus musculus, UniProt O35627); assay: CAR transfection assay, full-length mCAR reporter in HepG2 cells; type: cell-based, murine; conditions: 4 μM androstanol
Chain of full-length mCAR (O35627 whole entry): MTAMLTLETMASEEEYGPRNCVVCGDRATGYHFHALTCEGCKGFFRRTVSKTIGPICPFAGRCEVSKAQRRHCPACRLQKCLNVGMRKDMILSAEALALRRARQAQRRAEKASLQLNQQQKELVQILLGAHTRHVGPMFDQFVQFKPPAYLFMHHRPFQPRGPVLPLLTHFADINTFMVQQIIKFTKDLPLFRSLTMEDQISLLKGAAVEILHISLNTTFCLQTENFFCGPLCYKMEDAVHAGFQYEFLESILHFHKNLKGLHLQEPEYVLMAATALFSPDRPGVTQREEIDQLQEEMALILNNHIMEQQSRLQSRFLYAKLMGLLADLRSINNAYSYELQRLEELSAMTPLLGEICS
In short: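 HepG2 cells in DMEM with 10% FBS were plated at 10^5 per well in charcoal-stripped serum. They were co-transfected with pCMX-mCAR or empty pCMX, a […] (LXRE)3 firefly luciferase reporter and a pRL-tk renilla control. At 70–80% confluence, cells got 4 μM androstanol, 0.1% DMSO or 4 μM […] plus 250 nM reference agonist or 0.1–100 μM test compound. After 24 h, firefly/renilla ratio was read; mean ± SD, ≥3 experiments.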

[5] = biological target: PXR LBD and SRC-1 RID (Mus musculus, UniProt O54915); assay: Mammalian two-hybrid assay, Gal-SRC-1 RID + VP-L-PXR in CV-1 cells; type: cell-based; conditions: isopimpinellin 50 μM; PCN 10 μM; Figure 7A
Chain of PXR LBD and SRC-1 RID (Q15788 570-780 partner limits assumed, one chain of several): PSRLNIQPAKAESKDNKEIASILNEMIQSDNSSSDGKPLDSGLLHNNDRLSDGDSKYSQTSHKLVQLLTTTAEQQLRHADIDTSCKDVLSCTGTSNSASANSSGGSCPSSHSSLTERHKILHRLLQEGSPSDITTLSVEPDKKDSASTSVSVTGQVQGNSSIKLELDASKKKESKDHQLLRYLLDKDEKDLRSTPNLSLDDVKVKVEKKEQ
In short: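 Mammalian two-hybrid in CV-1 cells co-transfected with Gal-SRC-1 RID and/or VP-L-PXR, plus MH100-tk-luc reporter and CMX-β-gal. Cells were exposed to compound or solvent control in medium for 18–24 h. Interaction was taken as luciferase activity normalised to β-gal activity; mean ± SD.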

[6] = biological target: T1, PXR (Mus musculus, UniProt O54915); assay: GAL-PXR reporter assay; type: cell-based; conditions: CV-1 cells, 18–24 h
T1 sequence (O54915 143-430 limits assumed): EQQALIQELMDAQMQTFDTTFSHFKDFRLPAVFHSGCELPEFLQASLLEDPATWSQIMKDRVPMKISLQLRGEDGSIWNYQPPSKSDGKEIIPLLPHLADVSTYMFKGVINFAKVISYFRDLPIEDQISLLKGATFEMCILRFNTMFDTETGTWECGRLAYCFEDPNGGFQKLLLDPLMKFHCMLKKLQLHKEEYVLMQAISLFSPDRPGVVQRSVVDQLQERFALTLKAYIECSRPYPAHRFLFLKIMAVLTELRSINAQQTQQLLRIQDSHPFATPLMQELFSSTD

[7] = biological target: T2, PXR (Mus musculus, UniProt O54915); assay: PXR-DR3 reporter assay; type: cell-based; conditions: CV-1 cells, full length PXR
T2 sequence (O54915 1-431): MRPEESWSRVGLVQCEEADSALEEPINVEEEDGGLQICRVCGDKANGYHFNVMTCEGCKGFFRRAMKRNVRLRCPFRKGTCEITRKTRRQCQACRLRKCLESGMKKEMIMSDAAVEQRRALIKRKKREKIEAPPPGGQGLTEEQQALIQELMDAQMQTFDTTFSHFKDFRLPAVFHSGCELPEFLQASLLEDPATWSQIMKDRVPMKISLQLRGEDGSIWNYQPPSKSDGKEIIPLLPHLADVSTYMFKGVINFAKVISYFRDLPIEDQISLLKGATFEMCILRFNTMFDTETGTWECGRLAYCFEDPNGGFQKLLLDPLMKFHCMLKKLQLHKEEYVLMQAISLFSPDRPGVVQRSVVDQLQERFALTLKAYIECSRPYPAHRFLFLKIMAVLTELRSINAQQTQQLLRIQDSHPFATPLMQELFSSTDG
T2 sequence (P19793 1-462 partner): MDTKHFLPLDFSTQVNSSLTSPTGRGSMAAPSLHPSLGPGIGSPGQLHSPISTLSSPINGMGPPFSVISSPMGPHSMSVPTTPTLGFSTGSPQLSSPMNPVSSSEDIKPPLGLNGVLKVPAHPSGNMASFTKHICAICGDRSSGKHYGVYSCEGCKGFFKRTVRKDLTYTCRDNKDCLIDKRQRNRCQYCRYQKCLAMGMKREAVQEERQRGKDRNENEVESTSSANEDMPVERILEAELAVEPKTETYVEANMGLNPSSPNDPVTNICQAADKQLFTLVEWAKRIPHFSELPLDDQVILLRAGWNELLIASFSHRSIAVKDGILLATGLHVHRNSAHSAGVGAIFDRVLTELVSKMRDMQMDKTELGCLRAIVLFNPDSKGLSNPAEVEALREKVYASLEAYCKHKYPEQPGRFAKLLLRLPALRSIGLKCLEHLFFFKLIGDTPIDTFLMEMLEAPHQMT

[8] = system: GSTa1 mRNA; assay: Northern blot of liver RNA, GSTa1 mRNA in CAR; type: in vivo, mice; conditions: isopimpinellin 150 mg/kg p.o. 24 h; TC 3 mg/kg i.p. 6 h
[9] = system: Cyp2b10 mRNA; assay: Northern blot of liver RNA, Cyp2b10 mRNA in CAR; conditions: isopimpinellin 150 mg/kg p.o. 24 h, TC 3 mg/kg i.p. 6 h
[10] = system: GSTp mRNA; assay: Northern blot of liver RNA, GSTp mRNA in CAR; type: in vivo, mice; conditions: isopimpinellin 150 mg/kg p.o. 24 h; TC 3 mg/kg i.p. 6 h
[11] = biological target: mCAR-LBD fused to the Gal4 DNA binding domain (Mus musculus, UniProt O35627); assay: CAR transfection assay, Gal4-mCAR LBD fusion reporter in HepG2 cells; type: cell-based, murine; conditions: HepG2, 4 μM androstanol; 250 nM TC or 0.1–100 μM isopimpinellin, 24 h
Chain of mCAR-LBD fused to the Gal4 DNA binding domain (O35627 119-358 limits assumed): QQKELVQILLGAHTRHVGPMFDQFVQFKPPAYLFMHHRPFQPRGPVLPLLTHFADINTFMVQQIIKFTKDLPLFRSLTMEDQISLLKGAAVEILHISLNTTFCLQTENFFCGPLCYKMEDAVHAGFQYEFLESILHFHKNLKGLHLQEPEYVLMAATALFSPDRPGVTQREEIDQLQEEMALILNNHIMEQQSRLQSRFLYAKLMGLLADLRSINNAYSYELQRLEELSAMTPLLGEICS

[12] = system: Cyp3a11 mRNA; assay: Northern blot of liver RNA, Cyp3a11 mRNA in CAR; conditions: isopimpinellin 150 mg/kg p.o. 24 h, TC 3 mg/kg i.p. 6 h
[13] = system: P450; assay: Liver microsomal P450 content after oral dosing of mice; type: in vivo; conditions: C57BL/6 mice, 100 mg/kg p.o. 3 days, vs corn oil
[14] = system: NQO; assay: Liver cytosolic NQO activity; type: in vivo, mice; conditions: vs corn oil; for Increase in NQO activity, liver cytosol: C57BL/6 mice, 100 mg/kg p.o. 3 days
[15] = system: P450s 2B9/10; assay: Liver microsomal P450 2B activity; type: in vivo, mice
[16] = system: GSTμ; assay: Western blot of liver cytosol, GSTμ protein expression; type: in vivo, mice
[17] = system: P450 1A1/1A2; conditions: mouse, in vivo
[18] = system: P450s 1A1/2; assay: Liver microsomal P450 1A activity; type: in vivo, mice
[19] = system: P450 3A11; assay: Liver microsomal P450 3A activity; type: in vivo, mice
[20] = system: P450 2B; conditions: cited from earlier work
[21] = system: P450s 2B9/10; conditions: mouse, in vivo; cited from earlier work
[22] = system: P450 2B10; conditions: mouse, in vivo
[23] = system: GSTα; assay: Western blot of liver cytosol, GSTα protein expression; type: in vivo; conditions: SENCAR mice, 35, 70, 150 mg/kg p.o., particularly at the highest doses
[24] = system: GST (cumene hydroperoxide); assay: Liver GST activity, cumene hydroperoxide as substrate, after oral dosing of mice; type: in vivo; conditions: female SENCAR mice, even at the highest doses, data not shown
[25] = system: GSTπ; assay: Western blot of liver cytosol, GSTπ protein expression; type: in vivo; conditions: SENCAR mice, 35, 70, 150 mg/kg p.o.
[26] = system: human PXR; conditions: read-out: EC50, activation of human PXR; ref Yang and Yan, 2007; cited from earlier work
[27] = system: rat PXR; conditions: read-out: EC50, activation of rat PXR; ref Yang and Yan, 2007; cited from earlier work
[28] = system: GST (DCNB, GST μ); assay: Liver cytosolic GST activity, DCNB as substrate, after oral dosing of mice; type: in vivo; conditions: C57BL/6 mice, 100 mg/kg p.o. 3 days, vs corn oil
[29] = C57BL/6 mice, 100 mg/kg p.o. 3 days, vs corn oil

COc1cc(OC)c2ccc(=O)oc2c1 [limettin, 5,7-dimethoxycoumarin]
P450 1A1/1A2 protein expression (western blot densitometry) [1]: did not have any apparent effect
P450 2B10 protein expression (western blot densitometry) [2]: did not have any apparent effect
P450 3A11 protein expression (western blot densitometry) [3]: did not have any apparent effect

CC(C)=CCC/C(C)=C/COc1ccc2ccc(=O)oc2c1 [auraptene]
P450 1A1/1A2 protein expression (western blot densitometry) [1]: did not have any apparent effect
P450 2B10 protein expression (western blot densitometry) [2]: did not have any apparent effect
P450 3A11 protein expression (western blot densitometry) [3]: did not have any apparent effect

C[C@@]12CCC[C@H]1[C@@H]1CC[C@H]3C[C@@H](O)CC[C@]3(C)[C@H]1CC2 [androstanol]
Constitutive CAR transactivation [4]: blocked

CC(=O)[C@H]1[C@H](C#N)C[C@H]2[C@@H]3CC=C4C[C@@H](O)CC[C@]4(C)[C@H]3CC[C@@]21C [PCN, reference compound]
Induced interaction of PXR LBD and SRC-1 RID compared to the control [5]: similar
Max (concentration to reach maximal effect), GAL-PXR [6]: 3,000 nM
ED50, GAL-PXR activation ([6]; luciferase normalized by β-gal): 0.063 µM
Max (concentration to reach maximal effect), PXR-DR3 [7]: 100 nM
ED50, PXR-DR3 activation ([7]; 18–24 h): 0.02 µM

Clc1cnc(Oc2ccc(Oc3ncc(Cl)cc3Cl)cc2)c(Cl)c1 [TC, 1,4-bis[2-(3,5-dichloropyridyloxy)]benzene, reference compound]
Increase in hepatic GSTa1 mRNA, female CAR(−/−) mice [8]: did not increase
Increase in hepatic GSTa1 mRNA, male CAR(−/−) mice [8]: did not increase
Increase in hepatic GSTa1 mRNA, male and female CAR(+/+) mice [8]: 8–10 fold
Induction of hepatic Cyp2b10 mRNA, CAR(−/−) mice [9]: absent
Induction of hepatic Cyp2b10 mRNA, CAR(+/+) mice ([9]; male and female): ~ 4 fold
Increase in hepatic GSTp mRNA, CAR(−/−) mice [10]: no increase
Increase in hepatic GSTp mRNA, female CAR(+/+) mice [10]: ~ 4 fold
Effect on the inhibitory effect of androstanol on Gal4 reporter expression (mCAR-LBD) [11]: counteracted
Induction of hepatic Cyp3a11 mRNA, CAR(−/−) mice [12]: absent
Induction of hepatic Cyp3a11 mRNA, CAR(+/+) mice ([12]; male and female): ~ 4 fold

CCC1(c2ccccc2)C(=O)NC(=O)NC1=O [PB, Phenobarbital, reference compound]
P450 content, liver microsomes [13]: increased
P450 2B10 protein expression (western blot densitometry) [2]: increased
Increase in NQO activity, liver cytosol [14]: not significantly different from the control group
Increase in P450 2B activity (pentoxyresorufin), liver microsomes [15, 29]: significant increase
Liver cytosolic GSTμ protein expression (western blot densitometry) ([16]; C57BL/6 mice, 100 mg/kg p.o. 3 days): greater effect
P450 1A1/1A2 protein expression (western blot densitometry) ([17]; po, 100 mg/kg): increased
P450 3A11 protein expression (western blot densitometry) [3]: increased
P450 1 activity (ethoxyresorufin), liver microsomes [18, 29]: significant increase
Increase in P450 3A activity (testosterone), liver microsomes ([19]; mouse, in vivo, po, 100 mg/kg): 3–4 fold

CC(C)=CCOc1c2occc2cc2ccc(=O)oc12 [imperatorin]
Potency at blocking P450 2B activity relative to isopimpinellin [20]: 10–100 times
Liver cytosolic NQO activity, dose-response study ([14]; female SENCAR mice, 35, 70, 150 mg/kg p.o. 4 days): increased at all doses
Hepatic P450 2B9/10 activity at 1 h after the final dose [21]: no elevation
Increase in hepatic P450 2B9/10 activity at 24 h after the final dose [21]: 100 fold
Increase in P450 2B9/10 enzyme activity, dose-response study ([15]; mouse, in vivo): ~ 100 fold
P450 2B activity, liver microsomes, dose-response study ([15]; mouse, in vivo): significant increases
Hepatic expression of GST μ protein, dose-response study ([16]; SENCAR mice, 35, 70, 150 mg/kg p.o.): no increase
P450 1A1/1A2 protein levels, dose-response study [17]: elevated
Increase in P450 2B9/10 protein expression (optical density), dose-response study [22]: 1.5–2 fold
P450 2B10 protein levels, dose-response study [22]: significantly elevated
Hepatic expression of GST α protein, dose-response study [23]: greatly increased
GST activity using cumene hydroperoxide as a substrate [24]: no differences
P450 1 activity, liver microsomes, dose-response study ([18]; mouse, in vivo): significant increases
Hepatic expression of GST π protein, dose-response study [25]: modest increase
P450 3A activity, liver microsomes, dose-response study ([19]; mouse, in vivo): increased

CC(C)=CCC/C(C)=C/COc1c2ccoc2cc2oc(=O)ccc12 [bergamottin]
P450 1A1/1A2 protein expression (western blot densitometry) [1]: increased
P450 2B10 protein expression (western blot densitometry) [2]: increased
Increase in NQO activity, liver cytosol [14]: 2–3 fold
Increase in P450 2B activity (pentoxyresorufin), liver microsomes ([15]; mouse, in vivo, po, 100 mg/kg): ~ 5 fold
P450 3A11 protein expression (western blot densitometry) [3]: increased
Increase in P450 3A activity (testosterone), liver microsomes [19, 29]: 3–4 fold

COc1c2occc2cc2ccc(=O)oc12 [8-methoxypsoralen]
EC50 [26]: 14 µM
EC50 [27]: 14 µM

O=c1ccc2ccc3occc3c2o1 [angelicin]
P450 1A1/1A2 protein expression (western blot densitometry) [1]: increased
GST activity using DCNB as a substrate, liver cytosol [28]: highest increase
Increase in P450 3A activity (testosterone), liver microsomes [19, 29]: not statistically significant

O=c1ccc2ccccc2o1 [coumarin, 1,2-benzopyrone]
P450 1A1/1A2 protein expression (western blot densitometry) [1]: did not have any apparent effect
P450 2B10 protein expression (western blot densitometry) [2]: did not have any apparent effect
Increase in NQO activity, liver cytosol [14]: 2–3 fold
P450 3A11 protein expression (western blot densitometry) [3]: did not have any apparent effect
GST activity using DCNB as a substrate, liver cytosol [28]: highest increase
